As a reminder, the MFC is the smallest concentration meeting the test's criterion for killing the fungus. Broadly, the MIC is the lowest concentration found to suppress growth.

These results are taken from ChEMBL document CHEMBL3045311, “Naturally occurring antifungal agents against Zygosaccharomyces bailii and their synergism” (2005).

SMILES strings stand for the structures. ≈ marks a conversion by molar mass, not a printed value. Calls of active or inactive are those of the source.

The test system of experiment [1] is Saccharomyces cerevisiae. Briefly: Antifungal activity against Saccharomyces cerevisiae ATCC 7754 assessed as reduction in plasma membrane fluidity at 100 ug/mL.
Experiment [2] concerns Zygosaccharomyces bailii. Briefly: Inhibition of cell growth in Zygosaccharomyces bailii at 50 ug/mL. It is filed as functional, organism-based. Summed up: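 Exponentially growing Z. bailii ATCC 60483 in YPD broth at 30 °C with drug at 0, 50 or 100 µg/mL. Viable counts taken over time by serial dilution in sterile saline and plating on YPD agar, 48 h at 30 °C, then CFU counted.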

Experiment [3] relates to Zygosaccharomyces bailii. Put plainly: Antifungal activity against Zygosaccharomyces bailii assessed as growth inhibition measured after 48 hr by macrodilution assay. It is filed as functional.
Experiment [4] relates to Zygosaccharomyces bailii. Briefly: Antifungal activity against Zygosaccharomyces bailii assessed as growth inhibition measured at pH 9 after 48 hr by macrodilution assay. It is filed as functional. The procedure, abridged:
(§1)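 Broth macrodilution in YPD adjusted to the stated pH, Z. bailii ATCC 60483. Serial 2-fold dilutions in DMF (1% final) added to broth; inoculum 10^5 CFU/mL from a 5 h 30 °C preculture. Static incubation, 30 °C, 48 h. MIC is the lowest concentration with no visible growth; MFC is the lowest with no regrowth after 48 h subculture in drug-free YPD.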

In experiment [5] the test system is Zygosaccharomyces bailii. Put plainly: Antifungal activity against Zygosaccharomyces bailii assessed as growth inhibition measured at pH 7 after 48 hr by macrodilution assay. It counts as functional. The procedure, abridged: as §1
In experiment [6] the test system is Zygosaccharomyces bailii. Briefly: Antifungal activity against Zygosaccharomyces bailii assessed as growth inhibition measured at pH 5 after 48 hr by macrodilution assay. It is filed as functional. The procedure, abridged: as §1
Experiment [7] deals with Zygosaccharomyces bailii. Put plainly: Antifungal activity against Zygosaccharomyces bailii assessed as growth inhibition measured at pH 3 after 48 hr by macrodilution assay. It is filed as functional. The procedure, abridged:
as §1

Experiment [8] deals with Zygosaccharomyces bailii. Put plainly: Antifungal activity against Zygosaccharomyces bailii assessed as growth inhibition at MFC measured after 24 hr by macrodilution assay in presence of cycloheximide protein synthesis inhibitor. It is filed as functional, organism-based. The procedure, abridged:
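Z. bailii ATCC 60483 exponential cells grown in YPD broth at 30 °C with 50 µg/mL cycloheximide. After 24 h, agent added at its MFC. Viable counts by serial dilution in sterile saline, plating on YPD agar, 48 h at 30 °C, then colony counting.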

Experiment [9] deals with Saccharomyces cerevisiae. Put plainly: Antifungal activity against Saccharomyces cerevisiae ATCC 7754 assessed as reduction in plasma membrane fluidity at 25 ug/mL.
The subject of experiment [10] is Zygosaccharomyces bailii. Briefly: Antifungal activity against Zygosaccharomyces bailii assessed as reduction in cell viability at 100 ug/mL treated at 24, 48 and 72 hr measured after 1 hr of each addition.

Take `CCCCCCCCO`: the result in experiment [1] was inactive.

Take `CCCCCCCCOC(=O)c1cc(O)c(O)c(O)c1`: the outcome in [1] was Active.

Take `C[C@@H]1C[C@@H]([C@H](O)CC2CC(=O)NC(=O)C2)C(=O)[C@@H](C)C1`: in [2], the inhibition entry was “Active”.

`CCC/C=C/C(=O)O` [(2E)-HEXENOIC ACID]: the minimum fungicidal concentration (MFC) in [3] was determined as 1600 µg/mL (≈ 14 mM); in [3] (read-out: MFC), 800 µg/mL (≈ 7.01 mM).

With `CCC/C=C\C(=O)O` [(2Z)-HEXENOIC ACID], the figures for the minimum fungicidal concentration (MFC) in [3] and in experiment [3] (read-out: MFC) were 1600 µg/mL (≈ 14 mM) and 800 µg/mL (≈ 7.01 mM), respectively.

For the molecule `C/C=C/c1ccc(OC)cc1` [ANETHOLE], the MFC in [4] is 1600 µg/mL (≈ 10.8 mM); in [5] it was 1600 µg/mL (≈ 10.8 mM); in [6], 1600 µg/mL (≈ 10.8 mM); in experiment [7], 1600 µg/mL (≈ 10.8 mM); in experiment [3], 400 µg/mL (≈ 2.7 mM); in experiment [3] (read-out: MFC) it was 200 µg/mL (≈ 1.35 mM). Further, the MIC in experiment [4] stood at 1600 µg/mL (≈ 10.8 mM); in experiment [5], 800 µg/mL (≈ 5.4 mM); in [6], 400 µg/mL (≈ 2.7 mM); in experiment [7], 100 µg/mL (≈ 0.675 mM).

For the molecule `CCCCCC(=O)O` [HEXANOATE], the minimal fungicidal concentration (MFC) in experiment [3] worked out at 3200 µg/mL (≈ 27.5 mM); in [3] (read-out: MFC), 800 µg/mL (≈ 6.89 mM).

With `C/C=C/C=C/C(=O)OC` [METHYL SORBATE], the minimal fungicidal concentration (MFC) in [3] and in [3] (read-out: MFC) was above 3200 µg/mL each time.

Turning to `Clc1ccc(COC(Cn2ccnc2)c2ccc(Cl)cc2Cl)c(Cl)c1` (stereo not given) [MICONAZOLE], the minimum fungicidal concentration (MFC) in experiment [3] and in [3] (read-out: MFC) was 12.5 µg/mL (≈ 0.03 mM) each time.

With `CC1(C)CCC[C@]2(C)[C@@H](C=O)C(C=O)=CC[C@@H]12` [POLYGODIAL], in experiment [8], the “growth inhibition (GI)” value is “Active”. Besides, the MFC in experiment [3] and in [3] (read-out: MFC) was 50 µg/mL (≈ 0.213 mM) throughout. Further, the result in experiment [9] was Active. The inhibition result in experiment [10] is “Active”.

As for `C/C=C/C=C/C(=O)O` [SORBIC ACID], the minimum fungicidal concentration (MFC) in [3] stood at 1600 µg/mL (≈ 14.3 mM); in experiment [3] (read-out: MFC) it was 800 µg/mL (≈ 7.13 mM).
